# Assay outcomes deposited in PubChem BioAssay by several laboratories.
# Sampled rows, rich in hits. Any-hit rate of the full collection: about 4.1%.
# KCNK3 block: human KCNK3 channel inhibition, primary screen | O14649 | CHO-KCNK3 thallium flux, FluxOR fluorescence; stronger effect = lower value | B-score at 10 µM | 340,000 tested, 0.84% active;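 active = B-score under library mean minus 4 SD, starting fluorescence ratio at most library mean plus 5 SD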;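 also: more negative B-score means stronger inhibition of thallium flux through KCNK3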
# KCNK9 block: blocks the human KCNK9 two-pore domain potassium channel | Q9NPC2 | HEK293 KCNK9, FluxOR thallium flux fluorescence; stronger effect = lower value | B-score at 10 µM | 310,000 tested, 1.2% active;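 active = ratio B-score over 3 SD below the library mean, with starting fluorescence within 5 SD of its mean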;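 also: negative B-score means less thallium flux so channel inhibition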
# Target sequence (Q9NPC2 whole entry, looked up, the tested form may be a part): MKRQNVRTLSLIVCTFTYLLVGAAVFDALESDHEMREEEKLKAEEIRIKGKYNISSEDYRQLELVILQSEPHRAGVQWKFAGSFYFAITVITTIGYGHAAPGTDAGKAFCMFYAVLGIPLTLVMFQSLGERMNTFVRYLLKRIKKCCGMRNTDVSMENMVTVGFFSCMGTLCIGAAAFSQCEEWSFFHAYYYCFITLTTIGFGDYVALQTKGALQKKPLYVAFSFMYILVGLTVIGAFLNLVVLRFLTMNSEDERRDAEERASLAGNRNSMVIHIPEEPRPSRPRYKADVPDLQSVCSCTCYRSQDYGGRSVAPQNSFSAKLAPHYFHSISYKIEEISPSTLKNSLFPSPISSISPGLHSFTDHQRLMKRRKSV
# Cl transport mod: modulates chloride dependent transport by human KCC2; AID 1456; B-score of Tl+ flux slope (higher = more flux/activation; lower = inhibition) at 10 µM; KCC2 cells, thallium flux FluoZin-2 fluorescence; 190,000 tested, 2.2% active;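 active = thallium flux slope and its plate-corrected score both differing from the plate sample mean at a set confidence after two filtering rounds, in either direction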;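 also: slope of fluorescence scaled to starting intensity during 10 to 20 s after thallium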
# hERG rescue: compounds protecting human hERG from proarrhythmic drug block; Q12809; CHO-hERG, FluxOR thallium flux, dofetilide IC70 present; activation (rescue from dofetilide block), less the hit threshold, % at 10 µM; 310,000 tested, 0.51% active; AID 1511;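 active = activation above the mean of controls blocked by dofetilide plus 5 SD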;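 also: thallium influx through hERG after potassium depolarization seen as dye fluorescence rise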
# KCNQ1 block: inhibitors of human KCNQ1 potassium channel. CHO-K1 KCNQ1, FluxOR thallium flux fluorescence; stronger effect = higher value. B-score at 10 µM. 310,000 tested, 1.3% active;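 active = compounds whose thallium flux B-score, printed positive for inhibition, exceeds three library SD while starting fluorescence stays within three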;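 also: channel opened by potassium depolarization with thallium stimulus after 20 min compound exposure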
# KCNQ1 pot: potentiators or activators of human KCNQ1 potassium channel. P51787. CHO-K1 KCNQ1, thallium flux FluxOR fluorescence; stronger effect = higher value. B-score at 10 µM. 310,000 tested, 0.35% active. AID 2648;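 active = fluorescence ratio B-score, a plate-corrected score, at least three library SD, with initial intensity B-score within 5 SD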
#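 assay system = CHO-K1 cells stably expressing KCNQ1 | medium = assay buffer, equal DMSO in all wells | timing = 37 °C overnight plating, 90-min dark dye load, 20-min compound pretreatment | measured by = kinetic FluxOR thallium fluorescence, 10-s 1-Hz baseline, 110-s post-stimulus read | measure = fluorescence change relative to baseline, converted to B score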
# KCNQ1 inh valid: confirmation of human KCNQ1 potassium channel inhibitors; shares compounds with KCNQ1 block; KCNQ1 cell line, FluxOR thallium flux fluorescence; inhibition, % at 10 µM; 1,600 tested, 93% active; AID 588353;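 active = primary screen active, with duplicate mean exceeding buffer control mean plus 3 SD of buffer wells, cut at about 28% in these data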;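 also: 0% = buffer control ratio and 100% = XE991 inhibitor control ratio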
# CHO KCNQ1 ctr: KCNQ1 inhibitor counter-screen hit in parental CHO cells; shares compounds with KCNQ1 block; fluorescence ratio (Tl flux) at 10 µM; 1,600 tested, 21% active; parental CHO-K1, FluxOR thallium flux fluorescence ratio; stronger effect = lower value; zero means no signal rise above baseline;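 active = mean of duplicate thallium-flux fluorescence ratios in parental host cells more than 5 SD below the buffer control mean, cut at about 0.38 in these data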;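 also: ratio is peak minus minimum fluorescence divided by baseline fluorescence; actives read low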
# KCNQ1 APC inh: human KCNQ1 inhibition validated by electrophysiology | shares compounds with KCNQ1 block | KCNQ1-CHO cells, automated patch clamp current | calls only at 10 µM | 490 tested, 20% active;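 active = KCNQ1 current drop exceeding 3 SD of negative control wells, seen in both duplicate runs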;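 also: steady state current during a 2 s step from -80 to +40 mV; negative values mean current inhibition and positive values mean potentiation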
# KCNQ2 spec: selectivity of KCNQ1 inhibitors: inhibition of rat KCNQ2 channel; shares compounds with KCNQ1 block; KCNQ2 cells, FluxOR thallium flux fluorescence; inhibition, % at 10 µM; 1,600 tested, 71% active; AID 651746;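 active = mean percent inhibition of the KCNQ2 thallium signal more than 5 SD above the buffer-only control wells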;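 also: KCNQ2 expressed in CHO cells; 0% = buffer control wells and 100% = XE-991 inhibitor control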
# KCNQ1-KCNE1 inh: KCNQ1 inhibitor that also blocks human KCNQ1/KCNE1 channel | shares compounds with KCNQ1 block | KCNQ1/KCNE1 cells, FluxOR thallium flux fluorescence | inhibition, % at 10 µM | 1,600 tested, 77% active;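 active = mean percent inhibition of duplicate wells above the buffer-only control mean plus 3 SD of those controls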;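 also: 0% = buffer only wells and 100% = XE-991 inhibitor control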
# KCNK9 inh conf: confirmation of human KCNK9 potassium channel inhibitors; shares compounds with KCNK9 block; HEK293 KCNK9 cells, FluxOR thallium flux fluorescence; inhibition, % at 10 µM; 4,900 tested, 43% active; AID 492992;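 active = thallium signal inhibited by more than 5 SD of the compound-free buffer control wells, on both duplicate plates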;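 also: 0% = assay buffer control wells without compound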
# Kir21 sel: tests whether KCNK9 modulators also affect mouse Kir2.1 | 4,900 tested, 4% active | inhibition, % at 10 µM | shares compounds with KCNK9 block | Kir2.1 cells, FluxOR thallium flux fluorescence | AID 492993;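 active = thallium signal drop more than 5 SD beyond the mean of the no-compound control wells, seen in both duplicate plates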;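 also: signal is fluorescence rise after thallium addition divided by baseline fluorescence; plate controls were assay buffer only for no effect and full block by chlorpromazine control for full effect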
# Target sequence (P35561 whole entry, looked up): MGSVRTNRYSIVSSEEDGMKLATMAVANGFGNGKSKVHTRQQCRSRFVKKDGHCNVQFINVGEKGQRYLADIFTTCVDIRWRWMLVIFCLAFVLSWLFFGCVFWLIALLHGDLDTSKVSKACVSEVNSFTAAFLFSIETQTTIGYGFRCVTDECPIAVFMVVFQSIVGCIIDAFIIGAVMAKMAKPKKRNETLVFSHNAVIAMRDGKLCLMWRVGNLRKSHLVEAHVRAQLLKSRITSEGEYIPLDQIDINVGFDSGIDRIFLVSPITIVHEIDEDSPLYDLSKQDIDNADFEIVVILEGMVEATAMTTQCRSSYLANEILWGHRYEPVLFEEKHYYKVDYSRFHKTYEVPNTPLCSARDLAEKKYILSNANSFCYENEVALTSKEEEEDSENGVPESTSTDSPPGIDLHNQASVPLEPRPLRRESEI
# KCNK9 uninduced: non-induced cell nonspecific activity of KCNK9 modulators | 4,900 tested, 40% active | non-induced KCNK9-HEK293, FluxOR thallium flux | inhibition, % at 10 µM | shares compounds with KCNK9 block;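 active = thallium signal drop beyond 5 SD of the untreated control mean, on both duplicate plates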;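 also: plate controls were buffer only IC0 wells for no effect and SID17386958 at its maximal inhibitory level for full effect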
# KCNK3 confirm: confirmation of human KCNK3 two-pore domain potassium channel inhibitors; shares compounds with KCNK3 block; CHO-KCNK3 thallium flux, FluxOR fluorescence; 0% buffer, 100% carvedilol maximal block; ratio percent of control, % at 10 µM; 2,400 tested, 99% active; AID 651638;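 active = ratio percent of control, averaged over triplicates, above buffer control mean plus 5 SD, cut at about 64% in these data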;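 also: ratio is the fluorescence rise from min to max over baseline after thallium stimulus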
# KCNK3 noninduced: counter-screen for KCNK3 inhibitors: effect in non-induced cells. AID 651747. 2,400 tested, 40% active. non-induced KCNK3 parental cells, FluxOR thallium flux; stronger effect = lower value. shares compounds with KCNK3 block. thallium flux ratio (lower = more inhibition) at 10 µM;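 active = thallium flux ratio, averaged over three wells, more than 5 SD below the buffer control mean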;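 also: host cells are CHO cells without KCNK3 induction; ratio is peak minus trough fluorescence over baseline then normalized to buffer controls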
# An asterisk follows results filed as active; i = inactive; / = not tested or not shown; + = active, no number.
SMILES,KCNK3 block,KCNK9 block,Cl transport mod,hERG rescue,KCNQ1 block,KCNQ1 pot,KCNQ1 inh valid,CHO KCNQ1 ctr,KCNQ1 APC inh,KCNQ2 spec,KCNQ1-KCNE1 inh,KCNK3 confirm,KCNK3 noninduced,others
Cc1cccc(NC(=O)CSc2nc3ccccc3nc2N2CC(C)OC(C)C2)c1 (configuration not stated),-11*,i,/,-9,8*,i,102*,0.42,i,122%*,132%*,114*,i,
CCOc1ccc(OCC)c(NC(=O)Nc2ccc3c(c2)N(C)C(=O)CS3)c1,-16*,i,-0.94,-9,14*,i,82*,0.47,/,90%*,152%*,119*,i,
Cc1ccc(C(C)C)cc1OCC(=O)NC1CCCCCCC1,-10*,i,/,-8,9*,i,116*,0.42,i,i,113%*,114*,i,
CCN(CC)S(=O)(=O)c1ccc2oc(SCc3ccc(F)cc3)nc2c1,-11*,-8.7*,0.54,-12,9*,i,82*,0.45,/,80%*,102%*,100*,i,KCNK9 inh conf=36%*;Kir21 sel=i;KCNK9 uninduced=41%*
CCOC(=O)c1[nH]c(C)c(C(=O)OCC)c1C,i,i,-1,-6,i,i,/,/,/,/,/,/,/,
CC(C)(C)c1ccc(OCC(=O)Nc2ccncc2)c(Br)c1,-8.8*,i,/,-18,19*,i,142*,0.42,i,i,74%*,138*,0.12*,
CC1=Nc2ccccc2/C1=C/c1sc(=S)n(-c2cccc(C(=O)O)c2)c1O,-11*,i,-3.9*,4,15*,i,106*,0.34*,/,i,i,145*,0.11*,
CN(C)C(CNC(=O)c1ccco1)c1cccs1 (configuration not stated),i,i,/,-7,i,i,/,/,/,/,/,/,/,
CC(=O)c1c(C)[nH]c(C(=O)Nc2cccc(S(=O)(=O)N(C)c3ccccc3)c2)c1C,-11*,-8.6*,-1.3,-17,16*,i,128*,0.35*,/,143%*,184%*,133*,0.12*,KCNK9 inh conf=i;Kir21 sel=i;KCNK9 uninduced=36%*
COc1cc(C2c3c(oc4ccccc4c3=O)C(=O)N2c2ccc(C)cn2)ccc1O (configuration not stated),i,i,-2,-7,i,i,/,/,/,/,/,/,/,
Cc1ccc(S(=O)(=O)Oc2cccc([N+](=O)[O-])c2)cc1,i,/,/,/,/,/,/,/,/,/,/,/,/,
O=c1c2c(nc(NCCO)n1CC1CCCCC1)-c1ccccc1CC21CCCC1,-16*,-7.4*,/,4,6*,i,91*,0.43,i,104%*,i,115*,0.16*,
CCc1cccc(CC)c1NC(=O)CSc1nnc(CCC(=O)O)c(=O)[nH]1,i,i,0.059,-8,i,i,/,/,/,/,/,/,/,
CCCCc1nc(N2CCN(C(=O)c3ccco3)CC2)c(C#N)c2c1CCCC2,-9.4*,-6.8*,/,-15,9*,i,98*,0.34*,/,108%*,46%*,120*,i,
O=C1CCCc2nc(N3CCN(C(c4ccccc4)c4ccccc4)CC3)ncc21,-8.8*,i,-0.65,-10,8*,i,96*,0.45,i,108%*,165%*,119*,0.14*,
CN(CCCC1CCCC1)C(=O)c1cc(COc2ccc(F)cc2F)on1,i,i,/,-13,i,i,/,/,/,/,/,/,/,KCNK9 inh conf=i;Kir21 sel=i;KCNK9 uninduced=i
CC1(C)C2CC[C@]3(C)C(CC=C4[C@@H]5C[C@@](C)(CO)[C@@H](O)C[C@]5(C(=O)O)CC[C@]43C)[C@@]2(C)CC[C@@H]1O (some centres not stated),/,i,/,-13,i,i,/,/,/,/,/,/,/,
CC(C)COc1cccc(-c2cc(C(=O)N/N=C/c3ccncc3)c3ccccc3n2)c1,-10*,i,/,-11,14*,i,182*,0.3*,/,125%*,+,118*,0.096*,
c1ccc(CNc2ncnc3sc4c(c23)CCCC4)nc1,i,i,-0.83,-15,i,i,/,/,/,/,/,/,/,
CCCC1=NN2C(=N)/C(=C\c3cc(C)n(Cc4ccccc4)c3C)C(=O)N=C2S1,i,i,1,-4,i,i,/,/,/,/,/,/,/,
CC(C)(C)c1cc(C(=O)NCc2cc(F)cc3c2OCOC3)n(Cc2ccccc2)n1,-12*,-7.9*,-0.9,-11,9*,i,134*,0.37*,/,101%*,198%*,135*,0.13*,
Fc1ccc(C2c3[nH]c4ccccc4c3CCN2Cc2cccn2-c2ncccn2)cc1 (configuration not stated),-14*,-7.8*,-1.1,-22,6*,i,84*,0.44,/,72%*,97%*,121*,0.15*,
COc1cccc(-c2cc3nc4c(c(NCC(C)(C)CN(C)C)n3n2)CCCC4)c1,-10*,i,-2.1,-10,9*,i,86*,0.45,/,95%*,116%*,120*,i,
